ChEMBL document CHEMBL1152488, “Synthesis and evaluation of pyrido[1,2-a]pyrimidines as inhibitors of nitric oxide synthases” (Eur J Med Chem, 2009)
Active and inactive are the calls of the source. The rule behind the calls is not given here.

Legend:
[1] = molecular target: T1, Nitric oxide synthase, inducible (Mus musculus) (UniProt P29477); experiment: Inhibition of iNOS in LPS and IFN-gamma-stimulated mouse RAW264.7 cells assessed as inhibition of nitrite accumulation at 100 uM after 15 hrs by Griess assay; assay type: cell-based
T1 sequence (whole entry): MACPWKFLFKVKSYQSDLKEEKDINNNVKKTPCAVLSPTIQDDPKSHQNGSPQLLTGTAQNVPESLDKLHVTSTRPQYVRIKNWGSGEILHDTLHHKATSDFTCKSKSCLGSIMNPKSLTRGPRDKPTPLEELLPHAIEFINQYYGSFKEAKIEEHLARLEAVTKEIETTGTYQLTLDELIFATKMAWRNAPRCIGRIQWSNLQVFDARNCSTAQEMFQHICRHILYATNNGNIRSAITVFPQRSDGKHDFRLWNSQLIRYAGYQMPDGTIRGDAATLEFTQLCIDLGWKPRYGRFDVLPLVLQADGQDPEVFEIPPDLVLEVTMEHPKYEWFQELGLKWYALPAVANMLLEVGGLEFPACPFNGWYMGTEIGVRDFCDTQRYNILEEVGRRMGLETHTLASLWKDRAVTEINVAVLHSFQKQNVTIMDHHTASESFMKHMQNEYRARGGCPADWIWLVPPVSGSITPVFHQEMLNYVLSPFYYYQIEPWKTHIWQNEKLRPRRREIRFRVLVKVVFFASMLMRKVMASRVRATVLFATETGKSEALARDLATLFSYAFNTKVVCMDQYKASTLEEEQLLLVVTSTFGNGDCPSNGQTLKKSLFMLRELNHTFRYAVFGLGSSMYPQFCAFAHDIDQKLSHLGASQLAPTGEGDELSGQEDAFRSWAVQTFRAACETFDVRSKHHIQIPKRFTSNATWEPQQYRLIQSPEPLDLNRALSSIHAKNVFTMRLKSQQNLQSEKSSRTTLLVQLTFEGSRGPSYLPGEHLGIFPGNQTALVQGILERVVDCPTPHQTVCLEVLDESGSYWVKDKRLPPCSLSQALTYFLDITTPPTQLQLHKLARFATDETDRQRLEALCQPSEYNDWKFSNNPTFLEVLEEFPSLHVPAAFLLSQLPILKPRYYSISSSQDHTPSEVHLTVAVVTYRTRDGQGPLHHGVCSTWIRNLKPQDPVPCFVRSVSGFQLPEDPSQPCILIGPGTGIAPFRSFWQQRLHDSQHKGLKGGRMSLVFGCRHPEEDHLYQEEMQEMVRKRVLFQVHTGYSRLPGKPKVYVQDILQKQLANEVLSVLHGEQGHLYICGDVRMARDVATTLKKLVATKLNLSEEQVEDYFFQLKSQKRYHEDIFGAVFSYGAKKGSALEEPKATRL
Summary of the method: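 RAW 264.7 macrophages seeded at 100,000 cells/well in RPMI 1640 with 5% FCS and grown 24 h. Stimulated with 40 U/ml γ-IFN and 50 ng/ml LPS, with compound at 100 µM in 1% DMSO, for 15 h at 37 °C. Supernatant nitrite measured with Griess reagent at 550 nm against an NaNO2 calibration; 6–8 determinations.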

[2] = Lipophilicity, log D at pH 7.4 by HPLC method; settings: buffer
[3] = molecular target: Nitric oxide synthase 1 (Rattus norvegicus) (UniProt P29476); experiment: Inhibition of rat recombinant nNOS expressed in Saccharomyces cerevisiae assessed as conversion of [gamma-14C]L-arginine to [14C]L-citrulline at 100 uM by radioactive assay relative to control; parameters: scale not given: the % may be the effect or the level left
Summary of the method: (§1)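 Purified enzymes: rat nNOS from S. cerevisiae, murine iNOS and bovine eNOS from E. coli. Reaction 5 min at 37 °C in 50 mM Hepes pH 7.4 with DTT, 1 mM NADPH, H4B, FAD, FMN, [14C]L-arginine (2.5 µM L-arginine) and 100 µM compound in 1% DMSO. nNOS/eNOS also got 1 mM CaCl2 and CaM, which iNOS lacked. [14C]citrulline isolated on Dowex and counted by scintillation; % of DMSO control, n=3.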

[4] = molecular target: T2, Nitric oxide synthase 3 (Bos taurus) (UniProt P29473); experiment: Inhibition of bovine recombinant eNOS expressed in Escherichia coli assessed as conversion of [gamma-14C]L-arginine to [14C]L-citrulline at 100 uM by radioactive assay relative to control; parameters: scale not given: the % may be the effect or the level left; summary of the method: as §1
T2 sequence (whole entry): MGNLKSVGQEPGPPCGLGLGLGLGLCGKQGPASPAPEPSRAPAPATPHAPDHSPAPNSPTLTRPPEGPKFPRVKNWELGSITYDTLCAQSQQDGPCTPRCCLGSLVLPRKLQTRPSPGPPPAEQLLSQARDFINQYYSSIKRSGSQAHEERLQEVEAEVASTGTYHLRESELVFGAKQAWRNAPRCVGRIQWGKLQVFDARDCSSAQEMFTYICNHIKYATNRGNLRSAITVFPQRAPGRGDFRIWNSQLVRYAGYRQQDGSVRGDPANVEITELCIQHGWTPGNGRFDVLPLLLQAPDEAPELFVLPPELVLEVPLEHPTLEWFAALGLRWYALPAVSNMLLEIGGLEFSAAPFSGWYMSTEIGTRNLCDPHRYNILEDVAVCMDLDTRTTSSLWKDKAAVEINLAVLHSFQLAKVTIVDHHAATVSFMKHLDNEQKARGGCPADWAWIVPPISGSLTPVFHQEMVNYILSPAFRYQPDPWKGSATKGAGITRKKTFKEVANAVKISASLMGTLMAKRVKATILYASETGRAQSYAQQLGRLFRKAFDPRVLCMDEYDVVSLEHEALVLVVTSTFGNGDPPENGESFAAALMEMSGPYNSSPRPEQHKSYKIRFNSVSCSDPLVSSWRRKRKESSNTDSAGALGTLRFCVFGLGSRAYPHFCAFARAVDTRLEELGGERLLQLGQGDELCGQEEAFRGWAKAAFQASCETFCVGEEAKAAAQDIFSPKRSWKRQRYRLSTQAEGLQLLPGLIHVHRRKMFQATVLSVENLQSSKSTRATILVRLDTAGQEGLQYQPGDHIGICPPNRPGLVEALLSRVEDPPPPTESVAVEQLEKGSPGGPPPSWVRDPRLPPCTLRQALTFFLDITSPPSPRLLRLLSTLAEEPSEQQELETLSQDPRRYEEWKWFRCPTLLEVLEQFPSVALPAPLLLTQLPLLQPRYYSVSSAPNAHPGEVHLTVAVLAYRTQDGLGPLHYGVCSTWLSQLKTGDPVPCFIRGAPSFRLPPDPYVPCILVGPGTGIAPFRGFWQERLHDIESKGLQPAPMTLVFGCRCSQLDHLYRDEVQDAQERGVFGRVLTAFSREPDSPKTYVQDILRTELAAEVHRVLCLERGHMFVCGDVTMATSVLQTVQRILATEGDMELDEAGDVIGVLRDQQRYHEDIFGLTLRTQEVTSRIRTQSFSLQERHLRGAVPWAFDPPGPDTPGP

[5] = molecular target: T1, Nitric oxide synthase, inducible (Mus musculus); experiment: Binding affinity to oxygenase domain of mouse iNOS at 100 uM assessed as formation of enzyme-Fe3-ImH complex by UV-visible spectra analysis

Chain of Nitric oxide synthase 1 (Rattus norvegicus) (P29476 whole entry): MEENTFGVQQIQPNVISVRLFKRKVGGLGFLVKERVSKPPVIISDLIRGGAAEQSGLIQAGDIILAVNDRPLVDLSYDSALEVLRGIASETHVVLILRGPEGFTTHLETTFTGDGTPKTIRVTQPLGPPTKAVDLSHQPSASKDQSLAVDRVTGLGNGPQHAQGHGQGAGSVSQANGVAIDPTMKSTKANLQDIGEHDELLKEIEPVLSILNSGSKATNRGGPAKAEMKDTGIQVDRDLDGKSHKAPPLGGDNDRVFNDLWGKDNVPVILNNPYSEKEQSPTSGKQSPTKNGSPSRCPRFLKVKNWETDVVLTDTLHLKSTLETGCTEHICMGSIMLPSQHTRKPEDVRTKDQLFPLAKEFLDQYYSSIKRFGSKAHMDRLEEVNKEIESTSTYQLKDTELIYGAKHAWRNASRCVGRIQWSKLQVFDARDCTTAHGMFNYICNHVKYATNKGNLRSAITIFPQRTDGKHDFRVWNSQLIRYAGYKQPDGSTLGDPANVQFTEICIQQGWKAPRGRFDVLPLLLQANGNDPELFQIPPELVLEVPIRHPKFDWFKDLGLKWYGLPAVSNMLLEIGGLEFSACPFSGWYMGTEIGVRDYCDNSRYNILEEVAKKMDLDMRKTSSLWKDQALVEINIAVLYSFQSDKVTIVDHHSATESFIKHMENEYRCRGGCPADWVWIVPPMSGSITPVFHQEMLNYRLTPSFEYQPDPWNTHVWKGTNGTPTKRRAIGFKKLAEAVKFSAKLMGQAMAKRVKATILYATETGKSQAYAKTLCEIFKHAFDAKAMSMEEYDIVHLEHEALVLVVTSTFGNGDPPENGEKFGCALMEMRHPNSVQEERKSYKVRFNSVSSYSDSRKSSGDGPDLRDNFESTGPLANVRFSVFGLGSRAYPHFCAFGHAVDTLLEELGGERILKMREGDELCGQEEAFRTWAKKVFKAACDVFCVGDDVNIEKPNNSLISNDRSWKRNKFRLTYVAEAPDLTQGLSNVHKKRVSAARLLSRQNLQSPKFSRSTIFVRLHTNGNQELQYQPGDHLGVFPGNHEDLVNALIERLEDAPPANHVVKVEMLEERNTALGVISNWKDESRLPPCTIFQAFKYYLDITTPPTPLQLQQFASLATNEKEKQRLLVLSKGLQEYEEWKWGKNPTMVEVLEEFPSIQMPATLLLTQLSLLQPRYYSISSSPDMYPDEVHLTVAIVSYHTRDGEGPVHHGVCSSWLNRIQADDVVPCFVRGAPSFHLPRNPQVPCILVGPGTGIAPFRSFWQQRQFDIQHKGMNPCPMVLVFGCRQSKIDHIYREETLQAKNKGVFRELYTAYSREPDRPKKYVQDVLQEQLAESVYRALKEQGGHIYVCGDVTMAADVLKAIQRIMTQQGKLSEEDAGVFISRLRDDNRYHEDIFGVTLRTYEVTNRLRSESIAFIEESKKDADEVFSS

Structure (SMILES) | inhibition [1] | logD [2] | Activity [3] | Activity [4] | Activity [5]
COc1ccc(C(=O)C2CN=C3C=CC=C(C)N3C2)cc1OC.[O-][Cl+3]([O-])([O-])O (stereo not drawn) | 70% | 1.5 | 100% | 81% | –
CC1=CC2=NCC(C(=O)c3ccc(-c4ccc(C#N)cc4)cc3)CN2C=C1.Cl (stereo not drawn) | 82% | – | 43% | 18% | Active
CC1=CC=CC2=NCC(C(=O)c3ccc(F)cc3)CN12.[O-][Cl+3]([O-])([O-])O (stereo not drawn) | 44% | – | 83% | 71% | Active
CC1=CC2=NCC(C(=O)c3ccc(-c4ccc(Br)cc4)cc3)CN2C(C)=C1 (stereo not drawn) | – | – | 58% | 32% | –
COc1ccc(C(=O)C2CN=C3C=C(C)C=CN3C2)cc1F.[O-][Cl+3]([O-])([O-])O (stereo not drawn) | 64% | – | 69% | 59% | Active
CC1=CC2=NCC(C(=O)c3ccc(OCc4ccc(Br)cc4)cc3)CN2C=C1.Cl (stereo not drawn) | 96% | – | 62% | 77% | –
CC1=CC2=NCC(C(=O)c3ccc(OCc4ccc(Cl)cc4)cc3)CN2C=C1.[O-][Cl+3]([O-])([O-])O (stereo not drawn) | 92% | – | 49% | 2% | –
N=C(NCCC[C@H](N)C(=O)O)N[N+](=O)[O-] | – | – | 2% | 5% | Active
CC1=CC2=NCC(C(=O)c3ccc4ccccc4c3)CN2C=C1 (stereo not drawn) | – | 1.7 | – | – | –
O=C(c1ccc(Cl)c(Cl)c1)C1CN=C2C=CC=CN2C1.[O-][Cl+3]([O-])([O-])O (stereo not drawn) | 59% | 1.8 | 87% | 83% | Active
CC1=CC=CC2=NCC(C(=O)c3ccc(C)cc3)CN12.[O-][Cl+3]([O-])([O-])O (stereo not drawn) | 72% | 1.6 | 76% | 84% | –
CC1=CC2=NCC(C(=O)c3ccc(-c4ccc(Br)cc4)cc3)CN2C=C1.[O-][Cl+3]([O-])([O-])O (stereo not drawn) | 98% | 2.7 | 10% | 65% | Active
CC1=CC2=NCC(C(=O)c3ccc4cc(C)ccc4c3)CN2C(C)=C1.[O-][Cl+3]([O-])([O-])O (stereo not drawn) | 89% | 2.2 | 55% | 17% | Active
COc1ccc(-c2ccc(C(=O)C3CN=C4C=C(C)C=CN4C3)cc2)cc1.Cl (stereo not drawn) | 96% | – | 29% | 15% | Active
CC1=CC2=NCC(C(=O)c3ccc(OCc4ccc(C#N)cc4)cc3)CN2C=C1.[O-][Cl+3]([O-])([O-])O (stereo not drawn) | 93% | – | 60% | 44% | –
CC1=CC2=NCC(C(=O)c3ccc4cc(C)ccc4c3)CN2C=C1.[O-][Cl+3]([O-])([O-])O (stereo not drawn) | 86% | – | 69% | 48% | Active
